Data reported in PMC3044235 (Analytical and Bioanalytical Chemistry, 2010).
Where “and” joins values, the source holds several entries; their conditions need not be identical. Equal values may be shown once.

Assays:
[1] = assay type: in vivo, human; details: for approximate average daily output in urine: assuming the mean 24-h urine volume is 1.4 L; for AUC(0-inf) / AUC(0-t) / Tmax / half-life: human, urine, po; for percentage excreted in urine within 24 h of the administered dose: within 24 h after ingestion of the tablets
In short: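 Healthy volunteers (21–48 y) took oral flavonoid/isoflavone tablets. Processing: acetonitrile/methanol precipitation, centrifugation, β-glucuronidase/sulfatase (H. pomatia) hydrolysis at pH 4.66 for 18 h at 37 °C, then SPE. Reversed-phase UHPLC used a 0.05% TFA/acetonitrile gradient, UV 254/280 nm, and blank-urine calibration. Kel came from terminal-slope regression; t1/2 = 0.693/Kel.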

[2] = assay type: in vivo, human; details: healthy volunteers, diet rich in fruits, vegetables, tea, and wine
In short: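 Volunteers on a flavonoid-rich diet also took oral flavonoid/isoflavone tablets; urine was sampled 5 h post-dose. Urine was deproteinised with acetonitrile/methanol, hydrolysed with β-glucuronidase/sulfatase (H. pomatia, pH 4.66, 18 h, 37 °C), cleaned by SPE and run on reversed-phase UHPLC (0.05% TFA/acetonitrile gradient, 25 °C, UV 254 and 280 nm). Amounts came from calibration curves in blank urine; identities were confirmed by HPLC–ESI-MS–MS.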

[3] = human urine, oral pharmaceutical preparations, n = 6, mean±S.D.

## O=c1c(-c2ccc(O)cc2)coc2cc(O)ccc12 [DA, daidzein]
[1]
  approximate average daily output in urine: ~0.14 mg
  AUC(0-inf): 7730 ± 414 µg·h/mL
  AUC(0-t): 7710 ± 410 µg·h/mL
  Tmax: 7 h
  half-life: 4.43 ± 0.86 h
  percentage excreted in urine within 24 h of the administered dose: 17%
[1]; [3]
  C max, peak concentration in urine: 228.0 ± 5.34 ng/mL

## COc1cc2c(=O)c(-c3ccc(O)cc3)coc2cc1O[C@@H]1O[C@H](CO)[C@@H](O)[C@H](O)[C@H]1O [GLY, glycitin]
[1]
  approximate average daily output in urine: ~1.73 mg
  percentage excreted in urine within 24 h of the administered dose: 30%
[1]; human urine, oral pharmaceutical preparations, n = 6
  T max, time to reach peak concentration: 5 h
[1]; [3]
  AUC(0–t), area under the urine concentration–time curve: 86628.8 ± 1769.0 µg·h/mL
  AUC(0–∞), area under the urine concentration–time curve: 86678.1 ± 1766.7 µg·h/mL
  C max, peak concentration in urine: 5482.33 ± 10.78 ng/mL and 5482.3 ± 10.8 ng/mL

## Oc1cc(O)c2c(c1)O[C@H](c1ccc(O)c(O)c1)[C@H](O)C2 [(−)-EC, (−)-epicatechin]
[2]
  mean concentration in urine: 2724.26 ng/mL

## C[C@@H]1O[C@@H](OC[C@H]2O[C@@H](Oc3c(-c4ccc(O)c(O)c4)oc4cc(O)cc(O)c4c3=O)[C@H](O)[C@@H](O)[C@@H]2O)[C@H](O)[C@H](O)[C@H]1O [RUT, rutin]
[1]
  approximate average daily output in urine: ~0.19 mg
  AUC(0-inf): 12820 ± 78.9 µg·h/mL
  AUC(0-t): 12810 ± 77.3 µg·h/mL
  Tmax: 8 h
  half-life: 3.98 ± 0.53 h
  percentage excreted in urine within 24 h of the administered dose: 1%
[1]; [3]
  C max, peak concentration in urine: 780.2 ± 10.39 ng/mL

## C[C@@H]1O[C@@H](Oc2c(-c3ccc(O)c(O)c3)oc3cc(O)cc(O)c3c2=O)[C@H](O)[C@H](O)[C@H]1O [QUR, quercitrin]
[2]
  mean concentration in urine: 73.57 ng/mL

## Oc1cc(O)c2c(c1)OC(c1ccc(O)c(O)c1)C(O)C2 (racemic) [(±)-CA, (±)-catechin]
[2]
  mean concentration in urine: 5427.34 ng/mL

## COc1ccc([C@@H]2CC(=O)c3c(O)cc(O)cc3O2)cc1O [HST, hesperetin]
[2]
  mean concentration in urine: detected in urine, but not quantified
